Test results reported in ChEMBL document CHEMBL5678805, “Intermittent administration of MEK inhibitor GDC-0973 plus PI3K inhibitor GDC-0941 triggers robust apoptosis and tumor growth inhibition” (Cancer Res, 2012).
Calls of active or inactive are those of the source. The calls are words filed in the database; no cut-off is given here.

Key:
[1] = system: NCI-H2122; assay: Antitumor activity against human NCI-H2122 cells xenografted in mouse assessed as reduction in ERK phosphorylation at 1 to 10 mg/kg, po administered for 3 days and measured at 8 hrs by Western blot analysis; format: functional; design: scale not given: the % may be the effect or the level left; settings: time 80 hrs
Summary of the method: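 NCI-H2122 xenograft mice received 3 daily oral doses of 1, 3, 5 or 10 mg/kg. Tumors were collected 2, 8 and 24 h after the last dose, pulverized on dry ice and lysed. Lysates were run on 4–12% SDS-PAGE and transferred to nitrocellulose. p-ERK1/2 and t-ERK1/2 bands were quantified on an Odyssey imager and expressed relative to vehicle-treated mice (0 h).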

[2] = biological target: Misshapen-like kinase 1 (Homo sapiens, UniProt Q8N4C8); assay: Inhibition of MINK (unknown origin)
[3] = system: CWR22R; assay: Antitumor activity against human 22Rv1 cells harboring PIK3CA Q546R/TP53 Q331R mutant xenografted in mouse assessed as tumor growth inhibition at 5 mg/kg, po; format: functional; settings: read-out: TGI
[4] = system: SK-MEL-28; assay: Antiproliferative activity against human SK-MEL-28 cells assessed reduction in cell viability incubated for 4 days in presence of 4-(2-(1H-indazol-4-yl)-6-((4-(methylsulfonyl)piperazin-1-yl)methyl)thieno[3,2-d]pyrimidin-4-yl)morpholine by celltiter-glo assay; format: functional; settings: time 4 day
Summary of the method: (§1)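 4-day CellTiter-Glo viability read-out on melanoma lines, cells exposed to increasing concentrations of each inhibitor alone and in combination.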

[5] = Antiproliferative activity against human Mel 928 cells assessed reduction in cell viability incubated for 4 days in presence of 4-(2-(1H-indazol-4-yl)-6-((4-(methylsulfonyl)piperazin-1-yl)methyl)thieno[3,2-d]pyrimidin-4-yl)morpholine by celltiter-glo assay; format: functional; settings: time 4 day; summary of the method: as §1
[6] = system: NCI-H2122; assay: Antitumor activity against human NCI-H2122 cells xenografted in mouse assessed as tumor growth inhibition at 15 mg/kg, po administered every third day for 21 days; format: functional; settings: NCI-H2122, 504 h, time 21 day, read-out: TGI
Summary of the method: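 Dosing was oral, every third day (Q3D) across 21 days, with single agents or the MEK plus PI3K combination in NCI-H2122 xenograft mice. Tumor volume was calculated as (L×W×W)/2 from caliper measurements. %TGI was derived from fitted-curve AUC per day relative to vehicle, with body weight monitored.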

[7] = biological target: Serine/threonine-protein kinase PAK 2 (Homo sapiens, UniProt Q13177); assay: Inhibition of PAK2 (unknown origin)
[8] = system: A-427; assay: Antitumor activity against human A-427 cells harboring […]/LKB1 CDKN2A CTNNB1 T41A SMARCA4 mutant xenografted in mouse assessed as tumor growth inhibition at 5 mg/kg, po; format: functional; settings: A-427, read-out: TGI
[9] = system: 888-mel; assay: Inhibition of S6 phosphorylation in human 888-mel cells incubated for 24 hrs in presence of 4-(2-(1H-indazol-4-yl)-6-((4-(methylsulfonyl)piperazin-1-yl)methyl)thieno[3,2-d]pyrimidin-4-yl)morpholine by immunoblotting analysis; format: cell-based
[10] = system: A2058; assay: Antiproliferative activity against human A2058 cells harboring BRAF V600E mutant assessed as reduction in cell viability incubated for 96 hrs in presence of 4-(2-(1H-indazol-4-yl)-6-((4-(methylsulfonyl)piperazin-1-yl)methyl)thieno[3,2-d]pyrimidin-4-yl)morpholine; format: functional, cell-based
[11] = biological target: RAF proto-oncogene serine/threonine-protein kinase (Homo sapiens, UniProt P04049); assay: Inhibition of cRAF (unknown origin)
[12] = system: A-375; assay: Antiproliferative activity against human A-375 cells assessed reduction in cell viability incubated for 4 days in presence of 4-(2-(1H-indazol-4-yl)-6-((4-(methylsulfonyl)piperazin-1-yl)methyl)thieno[3,2-d]pyrimidin-4-yl)morpholine by celltiter-glo assay; format: functional; settings: time 4 day; summary of the method: as §1
[13] = biological target: Mitogen-activated protein kinase 8 (Homo sapiens, UniProt P45983); assay: Inhibition of JNK1 (unknown origin)
[14] = Antitumor activity against human A2058-X1 cells harboring BRAF V600E/PTEN L112Q/V175/TP53 V274F mutant xenografted in mouse assessed as tumor growth inhibition at 10 mg/kg, po; format: functional; settings: A2058-X1, read-out: TGI
Summary of the method: (§2)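 Single-agent dose ranging in human tumor xenograft mice at 2.5, 5 or 10 mg/kg oral. Tumor volume was measured by caliper as (L×W×W)/2. %TGI = 100×[1 − AUC(treatment/d)/AUC(vehicle/d)] from the fitted growth curve per dose group, relative to vehicle.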

[15] = biological target: Interleukin-1 receptor-associated kinase 1 (Homo sapiens, UniProt P51617); assay: Inhibition of IRAK1 (unknown origin)
[16] = Antitumor activity against human MOLM16 cells harboring FLT3 T227M mutant xenografted in mouse assessed as tumor growth inhibition at 2.5 mg/kg, po; format: functional, MOLM-16; settings: read-out: TGI
Summary of the method: (§3)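 Human tumor xenografts in mice were dosed orally at the indicated mg/kg. Tumor volume was measured with calipers as (L×W×W)/2. %TGI = 100 × [1 − (AUC treatment/d)/(AUC vehicle/d)], using the area under the fitted tumor-growth curve per day for each dose group relative to vehicle.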

[17] = system: 888-mel; assay: Inhibition of PI3K/MEK signaling pathway in human 888-mel cells assessed as decrease in AKT phosphorylation by incubated for 24 hrs by Western blot analysis; format: cell-based
[18] = biological target: Platelet-derived growth factor receptor beta (Homo sapiens, UniProt P09619); assay: Inhibition of PDGFR beta (unknown origin)
[19] = biological target: Mitogen-activated protein kinase 3 (Homo sapiens, UniProt P27361); assay: Inhibition of ERK1 (unknown origin)
[20] = system: 888-mel; assay: Inhibition of AKT phosphorylation in human 888-mel cells preincubated with compound for 24 hrs followed by compound washout and measured after 2 hrs in presence of 4-(2-(1H-indazol-4-yl)-6-((4-(methylsulfonyl)piperazin-1-yl)methyl)thieno[3,2-d]pyrimidin-4-yl)morpholine by immunoblotting analysis; format: cell-based
Summary of the method: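 The medium was then exchanged to remove compound. Lysates were prepared 2 and 24 h after washout and immunoblotted for cleaved PARP, p-AKT and p-ERK using HRP secondary antibody and ECL.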

[21] = system: MOLM-13; assay: Antitumor activity against human MOLM-13 cells harboring FLT3 Y599_D600insFDFREYE and c-Cbl E366_Q409del mutant xenografted in mouse assessed as tumor growth inhibition at 10 mg/kg, po; format: functional; settings: read-out: TGI; summary of the method: as §3
[22] = system: HCT-116; assay: Antitumor activity against human HCT-116 cells harboring KRAS G13D/PIK3CA […]/CTNNB1 S45del/CDKN2A G23fs mutant xenografted in mouse assessed as tumor growth inhibition at 10 mg/kg, po; format: functional; settings: read-out: TGI; summary of the method: as §2
[23] = biological target: Tyrosine-protein kinase ABL1 (Homo sapiens, UniProt P00519); assay: Inhibition of Abl (unknown origin)
[24] = system: KP-4; assay: Antitumor activity against human KP-4 cells harboring KRAS G12D mutant xenografted in mouse assessed as tumor growth inhibition at 5 mg/kg, po; format: functional; settings: read-out: TGI; summary of the method: as §2
[25] = biological target: Hepatocyte growth factor receptor (Homo sapiens, UniProt P08581); assay: Inhibition of Met (unknown origin)
Chain of Hepatocyte growth factor receptor (P08581 whole entry): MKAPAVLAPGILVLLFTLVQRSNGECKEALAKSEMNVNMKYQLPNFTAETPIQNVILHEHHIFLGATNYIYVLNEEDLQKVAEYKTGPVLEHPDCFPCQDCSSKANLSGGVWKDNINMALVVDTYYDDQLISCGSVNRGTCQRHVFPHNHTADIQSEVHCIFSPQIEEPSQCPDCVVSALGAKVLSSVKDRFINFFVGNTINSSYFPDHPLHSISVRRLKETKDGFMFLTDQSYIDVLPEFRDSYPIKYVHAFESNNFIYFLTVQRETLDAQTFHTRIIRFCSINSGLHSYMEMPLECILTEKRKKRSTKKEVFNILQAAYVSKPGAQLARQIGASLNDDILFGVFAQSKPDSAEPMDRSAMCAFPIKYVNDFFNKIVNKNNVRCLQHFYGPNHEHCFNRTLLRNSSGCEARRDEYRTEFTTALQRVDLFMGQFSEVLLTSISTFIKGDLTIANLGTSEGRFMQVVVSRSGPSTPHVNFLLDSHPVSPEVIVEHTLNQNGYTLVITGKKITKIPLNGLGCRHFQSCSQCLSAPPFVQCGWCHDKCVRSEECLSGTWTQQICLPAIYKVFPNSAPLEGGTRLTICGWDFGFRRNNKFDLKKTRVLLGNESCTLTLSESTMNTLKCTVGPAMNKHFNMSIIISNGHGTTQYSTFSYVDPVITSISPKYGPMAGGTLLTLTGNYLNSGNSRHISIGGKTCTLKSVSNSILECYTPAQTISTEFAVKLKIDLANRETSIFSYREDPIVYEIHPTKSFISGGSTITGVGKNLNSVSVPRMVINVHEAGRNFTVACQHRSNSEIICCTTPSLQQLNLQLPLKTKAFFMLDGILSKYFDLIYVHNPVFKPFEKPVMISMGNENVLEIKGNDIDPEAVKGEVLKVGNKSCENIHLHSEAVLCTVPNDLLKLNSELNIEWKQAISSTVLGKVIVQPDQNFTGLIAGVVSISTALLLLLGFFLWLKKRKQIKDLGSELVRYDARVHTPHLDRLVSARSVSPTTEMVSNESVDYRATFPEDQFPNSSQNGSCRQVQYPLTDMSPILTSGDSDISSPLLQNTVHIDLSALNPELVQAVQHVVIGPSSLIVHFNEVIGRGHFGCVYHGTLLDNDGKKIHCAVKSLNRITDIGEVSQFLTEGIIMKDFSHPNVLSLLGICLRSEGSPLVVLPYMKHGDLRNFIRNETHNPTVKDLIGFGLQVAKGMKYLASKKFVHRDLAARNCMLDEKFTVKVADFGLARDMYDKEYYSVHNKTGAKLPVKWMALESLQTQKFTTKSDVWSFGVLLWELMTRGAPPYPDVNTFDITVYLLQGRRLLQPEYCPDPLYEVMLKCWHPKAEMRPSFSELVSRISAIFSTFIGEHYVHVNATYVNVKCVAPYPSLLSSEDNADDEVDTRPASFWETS

Chain of Serine/threonine-protein kinase PAK 2 (Q13177 whole entry): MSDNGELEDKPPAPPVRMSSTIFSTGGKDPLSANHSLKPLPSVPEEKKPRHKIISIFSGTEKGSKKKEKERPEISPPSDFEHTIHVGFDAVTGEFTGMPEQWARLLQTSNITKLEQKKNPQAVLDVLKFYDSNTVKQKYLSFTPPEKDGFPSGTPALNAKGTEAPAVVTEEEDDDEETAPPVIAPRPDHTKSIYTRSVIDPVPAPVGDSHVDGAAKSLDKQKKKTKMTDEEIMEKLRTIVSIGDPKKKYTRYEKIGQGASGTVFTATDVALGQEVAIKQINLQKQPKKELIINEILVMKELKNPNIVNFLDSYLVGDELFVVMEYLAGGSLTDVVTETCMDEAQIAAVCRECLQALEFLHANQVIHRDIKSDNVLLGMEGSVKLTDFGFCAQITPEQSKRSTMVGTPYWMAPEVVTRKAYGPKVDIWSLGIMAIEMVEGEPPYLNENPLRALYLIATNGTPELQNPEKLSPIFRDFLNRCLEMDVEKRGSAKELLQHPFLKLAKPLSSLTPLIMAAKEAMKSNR
Chain of RAF proto-oncogene serine/threonine-protein kinase (P04049 whole entry): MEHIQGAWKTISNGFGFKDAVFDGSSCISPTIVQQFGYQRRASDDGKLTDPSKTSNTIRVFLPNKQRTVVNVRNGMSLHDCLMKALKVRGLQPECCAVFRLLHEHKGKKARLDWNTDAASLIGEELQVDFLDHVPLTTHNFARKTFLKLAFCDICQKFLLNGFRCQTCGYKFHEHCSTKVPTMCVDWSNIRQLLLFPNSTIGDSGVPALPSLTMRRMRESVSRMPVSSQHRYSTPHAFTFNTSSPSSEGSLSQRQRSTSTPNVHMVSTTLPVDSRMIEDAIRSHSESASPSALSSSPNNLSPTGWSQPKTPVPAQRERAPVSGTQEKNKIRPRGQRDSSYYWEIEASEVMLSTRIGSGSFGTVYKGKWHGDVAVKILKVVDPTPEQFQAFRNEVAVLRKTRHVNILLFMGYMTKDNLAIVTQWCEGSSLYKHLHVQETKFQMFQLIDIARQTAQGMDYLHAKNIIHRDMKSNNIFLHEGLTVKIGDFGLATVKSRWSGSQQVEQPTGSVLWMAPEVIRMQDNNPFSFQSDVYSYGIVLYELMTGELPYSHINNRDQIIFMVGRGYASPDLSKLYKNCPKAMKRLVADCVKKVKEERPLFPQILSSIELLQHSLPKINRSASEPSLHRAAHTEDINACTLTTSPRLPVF
Chain of Tyrosine-protein kinase ABL1 (P00519 whole entry): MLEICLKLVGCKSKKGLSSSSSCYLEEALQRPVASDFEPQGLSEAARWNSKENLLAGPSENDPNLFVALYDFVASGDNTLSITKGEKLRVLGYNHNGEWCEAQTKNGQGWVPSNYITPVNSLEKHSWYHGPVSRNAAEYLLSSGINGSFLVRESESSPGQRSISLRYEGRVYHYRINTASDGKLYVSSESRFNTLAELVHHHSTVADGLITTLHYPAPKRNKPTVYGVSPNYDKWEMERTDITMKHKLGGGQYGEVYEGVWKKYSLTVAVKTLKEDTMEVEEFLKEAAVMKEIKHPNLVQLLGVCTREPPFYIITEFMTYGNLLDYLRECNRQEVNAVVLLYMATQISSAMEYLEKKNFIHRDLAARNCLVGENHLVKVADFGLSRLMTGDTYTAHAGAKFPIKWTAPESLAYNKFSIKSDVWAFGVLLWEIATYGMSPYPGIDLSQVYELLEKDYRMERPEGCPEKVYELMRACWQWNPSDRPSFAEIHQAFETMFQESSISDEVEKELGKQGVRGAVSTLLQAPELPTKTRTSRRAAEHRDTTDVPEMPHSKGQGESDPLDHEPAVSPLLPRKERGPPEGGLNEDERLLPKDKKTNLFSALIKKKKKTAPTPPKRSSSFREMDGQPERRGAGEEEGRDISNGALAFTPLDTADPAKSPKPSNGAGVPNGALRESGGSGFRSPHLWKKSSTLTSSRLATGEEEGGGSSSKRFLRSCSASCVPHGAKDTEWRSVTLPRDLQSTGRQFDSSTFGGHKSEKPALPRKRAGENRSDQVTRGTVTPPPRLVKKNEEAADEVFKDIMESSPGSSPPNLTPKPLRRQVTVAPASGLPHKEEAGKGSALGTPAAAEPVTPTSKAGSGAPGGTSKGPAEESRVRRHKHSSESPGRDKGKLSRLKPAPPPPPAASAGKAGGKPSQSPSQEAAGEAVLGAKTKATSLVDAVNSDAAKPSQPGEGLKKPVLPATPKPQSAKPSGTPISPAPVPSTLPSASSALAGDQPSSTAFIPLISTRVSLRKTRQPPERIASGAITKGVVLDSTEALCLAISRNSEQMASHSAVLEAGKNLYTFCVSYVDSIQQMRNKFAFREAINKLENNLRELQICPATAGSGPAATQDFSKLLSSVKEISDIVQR
Chain of Mitogen-activated protein kinase 3 (P27361 whole entry): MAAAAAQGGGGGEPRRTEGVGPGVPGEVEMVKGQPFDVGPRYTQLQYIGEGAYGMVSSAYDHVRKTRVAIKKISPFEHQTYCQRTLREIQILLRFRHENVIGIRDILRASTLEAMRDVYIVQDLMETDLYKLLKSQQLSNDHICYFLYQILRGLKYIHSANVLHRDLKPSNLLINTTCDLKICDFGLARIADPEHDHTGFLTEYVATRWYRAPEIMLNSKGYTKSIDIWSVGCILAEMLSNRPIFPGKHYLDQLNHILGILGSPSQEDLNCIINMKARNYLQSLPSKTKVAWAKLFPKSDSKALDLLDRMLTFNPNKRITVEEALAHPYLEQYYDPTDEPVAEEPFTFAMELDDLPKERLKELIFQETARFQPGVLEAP
Chain of Interleukin-1 receptor-associated kinase 1 (P51617 whole entry): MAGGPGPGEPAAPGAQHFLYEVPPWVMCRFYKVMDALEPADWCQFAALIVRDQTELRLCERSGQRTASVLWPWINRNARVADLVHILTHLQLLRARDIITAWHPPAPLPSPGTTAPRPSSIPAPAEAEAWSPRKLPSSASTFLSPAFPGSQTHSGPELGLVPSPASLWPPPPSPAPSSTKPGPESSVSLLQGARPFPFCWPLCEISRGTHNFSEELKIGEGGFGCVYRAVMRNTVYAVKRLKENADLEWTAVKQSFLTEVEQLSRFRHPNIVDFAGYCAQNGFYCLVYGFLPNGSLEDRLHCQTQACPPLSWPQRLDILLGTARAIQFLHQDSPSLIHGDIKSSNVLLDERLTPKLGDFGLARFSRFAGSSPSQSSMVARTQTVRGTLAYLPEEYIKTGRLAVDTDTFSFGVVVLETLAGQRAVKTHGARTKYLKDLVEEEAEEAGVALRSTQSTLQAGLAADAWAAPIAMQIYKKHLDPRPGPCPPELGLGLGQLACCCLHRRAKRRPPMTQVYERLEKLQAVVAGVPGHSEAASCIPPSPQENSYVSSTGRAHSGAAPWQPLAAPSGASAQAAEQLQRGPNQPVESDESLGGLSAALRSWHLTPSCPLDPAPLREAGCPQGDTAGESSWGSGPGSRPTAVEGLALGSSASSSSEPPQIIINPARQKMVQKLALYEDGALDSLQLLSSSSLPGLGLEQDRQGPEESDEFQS

- IC50 [2]: > 10 µM
- IC50 [7]: > 10 µM
- IC50 [11]: > 10 µM
- IC50 [13]: > 10 µM
- IC50 [15]: > 10 µM
- IC50 [18]: > 10 µM
- IC50 [19]: > 10 µM
- IC50 [23]: > 10 µM
- IC50 [25]: > 10 µM
SMILES: O=C(c1ccc(F)c(F)c1Nc1ccc(I)cc1F)N1CC(O)([C@@H]2CCCCN2)C1 [COBIMETINIB]
- Activity [1]: 83%
- inhibition in vivo at 5 mg/kg [3]: 106%
- Activity [4]: 60%
- Activity [5]: 60%
- inhibition in vivo at 15 mg/kg [6]: 71%
- inhibition in vivo at 5 mg/kg [8]: -137%
- inhibition [9]: Active
- Activity [10]: inactive
- Activity [12]: 60%
- inhibition in vivo at 10 mg/kg [14]: 61%
- inhibition in vivo at 2.5 mg/kg [16]: 7%
- inhibition [17]: Active
- inhibition [20]: Active
- inhibition in vivo at 10 mg/kg [21]: 36%
- inhibition in vivo at 10 mg/kg [22]: 84.5%
- inhibition in vivo at 5 mg/kg [24]: 69.5%
